The record followed here is ChEMBL document CHEMBL1154573, “New 7,20:14,20-diepoxy ent-kauranoids from Isodon xerophilus” (J Nat Prod, 2000).

The structures appear in SMILES notation. In brackets after ≈: the same amount, converted by molar mass.

Holding throughout (assay type): functional, cell-based
The test system of assay [1] is K562. Description: Cytotoxicity against human K562 cells after 48 hrs by MTT assay. Conditions: K562, 48 h. In outline: (§1)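 MTT reduction assay. Cells in log-phase growth were seeded at 4 × 10⁴ cells/mL and exposed in four replicates to drug at 10⁻⁴–10⁻⁸ mol/L for 48 h at 37 °C in humidified 5% CO₂. MTT (5 mg/mL solution) was then added for a further 4 h. Formazan was dissolved in 10% SDS–5% isobutanol–HCl for 12 h at room temperature. OD was read at 570 and 630 nm, and IC50 was derived. Negative controls were saline or 1% or 0.1% DMSO.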
For orientation: Tetrazolium assays rely on reduction of a dye to a coloured formazan, in cell work by metabolically active cells.

The subject of assay [2] is HL-60. Description: Cytotoxicity against human HL60 cells after 48 hrs by MTT assay. Conditions: HL-60, 48 h. In outline:
as §1

In assay [3] the test system is MKN-28. Description: Cytotoxicity against human MKN28 cells after 48 hrs by MTT assay. To be noted: MKN-28, 48 h. The method in brief: as §1
Assay [4] in a line: Cytotoxicity against human HCT cells after 48 hrs by MTT assay. The method in brief: as §1

For `C=C1C(=O)[C@@]23[C@@H]4O[C@H]5O[C@@]2(O)[C@@H](O)[C@@H]2C(C)(C)CCC[C@]52[C@@H]3[C@@H](O)C[C@@H]14` [MACROCALIN B], the IC50 (as a rule, the point on the concentration scale where inhibition reaches its midpoint) came out at 8.07 µg/mL (≈ 22.3 µM) in assay [1], 2.05 µg/mL (≈ 5.66 µM) in assay [2] and 1.68 µg/mL (≈ 4.64 µM) in assay [3].
With `O=C1c2c(O)ccc(O)c2C(=O)c2c(NCCNCCO)ccc(NCCNCCO)c21` [MITOXANTRONE], the half-maximal inhibitory concentration (IC50) in assay [1] came out at 0.0334 µg/mL (≈ 0.0751 µM); in assay [2], 0.29 µg/mL (≈ 0.652 µM); in assay [4] it was 1.54 µg/mL (≈ 3.46 µM); in assay [3], 0.02 µg/mL (≈ 0.045 µM).
For the compound `C=C1C(=O)[C@@]23[C@@H]4O[C@H]5O[C@@]2(O)[C@@H](O)[C@@H]2C(C)(C)CCC[C@]52[C@@H]3[C@@H](OC(C)=O)C[C@@H]14` [XEROPHILUSIN A], the IC50 in assay [1] came out at 2.22 µg/mL (≈ 5.49 µM); in assay [2], 0.45 µg/mL (≈ 1.11 µM); in assay [3], 0.12 µg/mL (≈ 0.297 µM).
Turning to `C=C1C(=O)[C@@]23[C@@H]4O[C@H]5O[C@@]2(O)[C@@H](O)[C@@H]2C(C)(C)CCC[C@]52[C@@H]3CC[C@@H]14` [XEROPHILUSIN B], the results for the IC50 in assay [1], in assay [2] and in assay [3] were 0.73 µg/mL (≈ 2.11 µM), 0.29 µg/mL (≈ 0.837 µM) and 0.17 µg/mL (≈ 0.491 µM), respectively.
